Screens (PubChem BioAssay)
GalR3 antag: antagonists of human GalR3 | AID 651719 | HEK293 GalR3-CNG cAMP membrane potential fluorescence; galR3 body fused to GalR1 C-terminus | O60755 | 360,000 tested, 0.44% active | inhibition, % at 3 µM;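 active = inhibition above the screen-wide average plus 3 SD, cut at about 13% in these data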;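 note: forskolin and galanin both at EC90 stimulate the cells; cAMP rise reported by CNG channel membrane potential dye signal; 0% = forskolin plus galanin with DMSO and 100% = forskolin alone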
Target sequence (O60755 1-299 limits assumed): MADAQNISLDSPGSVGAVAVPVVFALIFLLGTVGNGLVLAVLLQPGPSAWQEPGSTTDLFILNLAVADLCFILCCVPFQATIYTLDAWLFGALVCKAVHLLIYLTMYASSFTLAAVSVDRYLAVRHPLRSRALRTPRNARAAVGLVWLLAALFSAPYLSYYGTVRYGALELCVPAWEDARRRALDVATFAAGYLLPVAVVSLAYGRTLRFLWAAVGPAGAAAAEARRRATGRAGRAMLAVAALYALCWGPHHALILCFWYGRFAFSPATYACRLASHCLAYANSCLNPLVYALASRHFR
CHO parental Ca: signal in parental CHO cells, OX1R antagonist counter-screen; inhibition, % at 5.6 µM; 330,000 tested, 0.63% active; parental CHO-K1, ATP-induced calcium, Fluo-8 fluorescence;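 active = inhibition above that plate's mean sample inhibition plus 3 SD, cut at about 26% in these data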;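 note: 0% = ATP-challenged DMSO wells and 100% = DMSO wells without ATP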
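material = parental CHO cells | also added = ATP as calcium-mobilizing challenge | dosing = single point at 5.6 µM | detection = intracellular calcium via Fluo-8 no-wash fluorescent dye | read-out = % inhibition | benchmarks = low control ATP plus DMSO, high control DMSO only | repeats = one well per compound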
OX1R antag-1: human HCRTR1 antagonism; CHO/OX1R cells, Fluo-8 calcium fluorescence, orexin A; inhibition, % at 5 µM; 330,000 tested, 0.43% active;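 active = inhibition above its plate's threshold, mean inhibition of all tested compounds on the plate plus 3 SD, cut at about 37% in these data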;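 note: 0% = orexin A challenge wells and 100% = SB-334867-A antagonist wells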
TAAR1 antagonist: antagonists of human TAAR1; AID 624466; Q96RJ0; CHO RD-HGA16 TAAR1, Fluo-8 calcium fluorescence, antagonist; 360,000 tested, 1.5% active; inhibition, % at 3 µM;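 active = inhibition above a per-plate cutoff, the mean inhibition of test compounds on that plate plus 3 SD, cut at about 49% in these data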;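 note: 0% = DMSO plus EC80 beta-PEA response and 100% = DMSO alone without agonist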
Target sequence (Q96RJ0 whole entry, looked up): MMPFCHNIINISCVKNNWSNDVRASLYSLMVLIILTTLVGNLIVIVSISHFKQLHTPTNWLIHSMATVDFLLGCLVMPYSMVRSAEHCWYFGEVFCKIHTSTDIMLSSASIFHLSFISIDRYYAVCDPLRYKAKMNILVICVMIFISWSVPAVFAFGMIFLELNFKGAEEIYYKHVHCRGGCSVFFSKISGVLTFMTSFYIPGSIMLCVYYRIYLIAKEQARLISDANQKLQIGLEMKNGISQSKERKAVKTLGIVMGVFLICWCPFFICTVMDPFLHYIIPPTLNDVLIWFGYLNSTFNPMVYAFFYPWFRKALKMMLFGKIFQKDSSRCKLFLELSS
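Test system – hTAAR1-expressing CHO RD-HGA16 cells, Gα16-coupled · Reagent – β-PEA at EC80 concentration, post-compound challenge · Compound dosing – 3 µM, single point · Timing – 140 s kinetic read after compound, 140 s after agonist · Detection – Fluo-8 intracellular calcium dye fluorescence, real-time kinetic reads · Control set – DMSO and EC80 PEA controls · Repeats – n of 1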
TAAR1 agonist: human TAAR1 agonism. CHO RD-HGA16 TAAR1, Fluo-8 calcium fluorescence; vehicle wells 0%, saturating PEA agonist 100%. activation, % at 3 µM. 360,000 tested, 0.99% active;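 active = activation above the mean activation of all test compounds in the run plus 3 SD, cut at about 38% in these data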
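System: CHO-derived RD-HGA16 cells with stable Gα16 and human TAAR1. Times: 17-24 h plating, Fluo-8 75 min 37 °C, 30 min RT. Measured by: calcium-sensitive Fluo-8 signal, excitation 470-495, emission 515-575 nm. Read-out basis: % activation relative to PEA EC100 response. Control set: DMSO and PEA EC100. Repeats: no replicates (n 1).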
OX1R antag-2: OX1R (human) antagonism; O43613; OX1R-expressing cells, FRET antagonist read-out; inhibition, % at 6.6 µM; 330,000 tested, 1.8% active; in the data active = inhibition mostly above about 38%, no sharp cut-off; inactive = mostly below about 40%;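 note: 0% = agonist challenge alone and 100% = reference antagonist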
nonsel antag count: nonselective antagonism, TAAR1 counter-screen | AID 651780 | 2,400 tested, 77% active | inhibition, % at 3 µM | shares compounds with TAAR1 antagonist | counterscreen cell line, calcium fluorescence, antagonist mode; in the data active = inhibition above about 22%;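 note: CHO-Ga16 host cells stimulated with ATP at an EC80 level; 0% = agonist EC80 plus vehicle and 100% = vehicle without agonist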
TAAR1 ant conf: human TAAR1 antagonism, confirmed | 2,400 tested, 40% active | shares compounds with TAAR1 antagonist | AID 651785 | TAAR1-expressing cells, fluorescence antagonist read-out | inhibition, % at 3 µM; in the data active = inhibition above about 49%;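 note: CHO-Ga16 host cells challenged with agonist PEA near its EC80; 0% = agonist at EC80 plus vehicle and 100% = vehicle with no agonist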
Ga16 nonsel ag: nonselective Ga16 agonism, counter-screen; 2,400 tested, 18% active; shares compounds with TAAR1 antagonist; Ga16-expressing cells, calcium fluorescence, agonist counterscreen; activation, % at 3 µM; in the data active = activation above about 12%;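 note: 0% = vehicle wells and 100% = saturating stimulus response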
TAAR1 ag count: activates human TAAR1 in antagonist counter-screen; shares compounds with TAAR1 antagonist; hTAAR1 cell line, fluorescence activation, agonist mode; activation, % at 3 µM; 2,400 tested, 2% active; in the data active = activation above about 37%;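 note: CHO cells stably expressing TAAR1 with calcium dye readout; 0% = DMSO vehicle and 100% = full agonist response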
Active calls of the source: *; / = no result given; ! = not confirmed by another sample. Most compounds without a hit are left out; they make up all but 4.2% or so of the library.

SMILES | GalR3 antag | CHO parental Ca | OX1R antag-1 | TAAR1 antagonist | TAAR1 agonist | OX1R antag-2 | nonsel antag count | TAAR1 ant conf | Ga16 nonsel ag | TAAR1 ag count
Cc1ccc(S(=O)(=O)N2CCOC2CNC(=O)C(=O)NCCCc2ccccc2)cc1 (stereo not drawn) | -1 | -16 | -25 | -23 | 11 | 13 | / | / | / | /
Cc1c([N+](=O)[O-])cc(C(=O)Nc2ccc(Cc3ccncc3)cc2)cc1[N+](=O)[O-] | -4 | -13 | -1 | 88* | 14 | 12 | 31* | 91* | 11 | 16
CCCCc1ccc(NC(=O)CSc2nc(=O)n(CCN3CCOCC3)c3c2CCC3)cc1 | -5 | -13 | -39 | -26 | 2 | 19 | / | / | / | /
Cc1ccc(NC(=O)CC2S/C(=N/c3nccs3)N(C)C2=O)cc1C (stereo not drawn) | -4 | 13 | 17 | 55* | 26 | 32 | 31* | 50* | 11 | 13
CC(C)C[C@H](NC(=O)c1nc[nH]c1C(=O)NC(c1ccccc1)c1ccccc1)C(=O)OC(C)(C)C | -8 | -22 | -6 | 56* | 8 | -7 | 19 | 31 | 0 | 2
COc1ccc(N=C2SCC(=O)N2CCc2ccc(OC)c(OC)c2)cc1 | 0 | -17 | -17 | -31 | 8 | 15 | / | / | / | /
O=C(Cc1n[nH]c(=O)c2ccccc12)OCC(=O)N(Cc1ccccc1)Cc1ccccc1 | -6 | -10 | -31 | 57* | 4 | 12 | 21 | 38 | 4 | 3
CCC(c1nnnn1Cc1ccccc1)N(Cc1ccco1)Cc1cc2cc(OC)ccc2[nH]c1=O (stereo not drawn) | 3 | -40 | -26 | -6 | 4 | 18 | / | / | / | /
COc1cccc(C(=O)NCC(c2cccs2)N2CCOCC2)c1 (stereo not drawn) | -6 | -6 | -4 | 100* | -3 | 0 | 13 | -2 | 1 | 5
COc1cccc(-c2cnc3c(NC(C)=O)cc(-c4ccsc4)cn23)c1 | -3 | / | / | 73* | 6 | / | 41* | 66* | 13* | 12
O=S(=O)(/N=C(\c1ccccc1)N1CCOCC1)c1ccc(Cl)cc1 | -3 | -5 | 3 | 16 | 1 | 6 | / | / | / | /
O=C(c1cc(-c2cccnc2)nc2ccc(Br)cc12)N1CCN(c2ncccn2)CC1 | -4 | -27 | -30 | 51* | 20 | 20 | 34* | 57* | 10 | 12
C[C@@H](NC(=O)c1nc[nH]c1C(=O)NCC(=O)OCc1ccccc1)c1ccccc1 | -1 | -18 | -43 | 68* | 15 | 20 | 32* | 55* | 8 | 10
COC(=O)c1ccccc1NC(=O)c1sc(N)nc1C | 3 | -4 | -28 | 9 | 3 | 21 | / | / | / | /
COc1ccc(-c2cc(C(=O)NNC(=S)NC(=O)c3c(-c4ccccc4)noc3C)[nH]n2)cc1 | -2 | 5 | -11 | -21 | 3 | 10 | / | / | / | /
COc1ccccc1CN(Cc1nc2ccccc2c(=O)[nH]1)S(=O)(=O)c1ccc(C)cc1 | -11 | -25 | -9 | 53* | 1 | 25 | 15 | 38 | 8 | 11
C[C@H]1COC(=O)[C@H](Cc2ccc(F)cc2)CC/C=C/C[C@@H](CC(=O)N(CCO)Cc2ccccc2)C(=O)N1 | -7 | -18 | -13 | 6 | 0 | 7 | / | / | / | /
Cc1ccccc1S(=O)(=O)Oc1ccc2ccc(O)cc2c1 | -9 | 22 | 4 | 66* | 3 | 13 | 30* | 45 | 5 | 7
O=S(=O)(c1cccs1)N1CCCc2nc(-c3ccc(F)cc3)ccc21 | -7 | / | / | 53* | -1 | / | 33* | 37 | 6 | 1
CCNC(=S)N(Cc1ccc2c(c1)OCO2)C1CC(=O)N(c2ccc(OC)cc2)C1=O (stereo not drawn) | -4 | -13 | 1 | 6 | 9 | 16 | / | / | / | /
Cc1ccc(Cl)cc1N1CCN(C(=O)CSc2nnc3n2C(C)(C)Cc2ccccc2-3)CC1 | -2 | 77* | 77* | 60* | 19 | 104* | 44* | 48 | 11 | 6
COc1ccc(CN2CCN(C(=O)c3cc(-c4cccnc4)nc4ccc(Cl)cc34)CC2)c(OC)c1OC | -1 | -19 | -30 | 72* | 18 | 17 | 32* | 54* | 8 | 7
Cc1ccc(Cn2nc(C)cc2C(=O)Nc2ccccc2Cl)cc1 | -12 | -23 | -41 | -4 | 4 | 7 | / | / | / | /
Cc1cccc2c1NC(=O)C2(c1ccc(O)cc1)c1ccc(O)cc1 | 1 | 4 | 8 | 2 | 10 | 24 | / | / | / | /
O=C(Nc1cccc2ccccc12)C1CCN(C(=O)Cc2ccccc2)CC1 | -2 | -21 | 6 | 3 | 6 | 22 | / | / | / | /
SMILES | GalR3 antag | CHO parental Ca | OX1R antag-1 | TAAR1 antagonist | TAAR1 agonist | OX1R antag-2 | nonsel antag count | TAAR1 ant conf | Ga16 nonsel ag | TAAR1 ag count
CCN(CC)S(=O)(=O)c1ccc(C(O)=C(C#N)c2nc3ccccc3n2C)cc1 | -4 | / | / | 66* | 16 | / | 30* | 59* | 13* | 15
Cc1cc(-c2ccc(C)c(S(=O)(=O)NCC3CCN(Cc4ccccc4F)CC3)c2)on1 | -7 | -21 | -27 | -6 | 6 | 18 | / | / | / | /
CCCCn1c(N)c(N(CCOC)C(=O)c2ccc(Br)s2)c(=O)[nH]c1=O | 0 | -7 | -9 | -1 | 0 | 10 | / | / | / | /
C=CCOC(=O)C1=C(C)NC(SCC(=O)Nc2nccs2)=C(C#N)C1c1cccs1 (stereo not drawn) | -1 | -12 | -10 | 53* | 18 | 26 | 19 | 38 | 11 | 25
Cc1ccc(C)c(N(C(=O)c2csnn2)C(C(=O)NC2CCCC2)c2ccncc2)c1 (stereo not drawn) | -7 | -21 | -16 | -8 | 3 | 9 | / | / | / | /
CCCCNc1c(-c2cccc(SC(C)CC)c2)nc2ccc(Cl)cn12 (stereo not drawn) | -4 | -20 | -14 | 57*! | 9 | 17 | 19 | 27 | 4 | 6
CCCn1c(NC(=O)CSCC(=O)Nc2cc(C)on2)nc2ccccc21 | -1 | -3 | -29 | -12 | -1 | 20 | / | / | / | /
